Results from article PMC4377730 (Theranostics, 2015).

Experiment: [18F]FDG-PET in patients
Type: in vivo, human
Outline: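 Patients fasted 6 h, and blood glucose was checked just before injection to be below 150 mg/dL. They received 300-500 MBq [18F]FDG, with PET/CT started 90 min p.i. at 2 min per bed position. A low-dose CT (120 […], 20 mAs) in shallow inspiration provided attenuation correction. Emission data were corrected for randoms, dead time, scatter and attenuation. Read-outs were SUVmean/SUVmax.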

[1] = NSCLC lesion, patient with T-cell lymphoma and NSCLC
[2] = bone marrow (BM), patient with multiple myeloma
[3] = hottest lesion in the 5th rib left, patient with multiple myeloma
[4] = lymphoma lesion, patient with T-cell lymphoma and NSCLC
[5] = nodal lesions, patient with chronic lymphocytic leukemia and suspected transformation into aggressive B-cell lymphoma

Question: For `O=C[C@H]([18F])[C@@H](O)[C@H](O)[C@H](O)CO` [[^18F]FDG, 2-[^18F]Fluoro-2-desoxyglucose], which SUVmax [1] is on record?
Answer: The SUVmax was 38.57.

Question: What about the SUVmean [1] of the same molecule?
Answer: The SUVmean was 26.36.

Question: And the SUVmax [2]?
Answer: Its SUVmax is 6.24.

Question: And the SUVmean [2]?
Answer: Its SUVmean is 3.77.

Question: And the SUVmax [3]?
Answer: The SUVmax was 8.06.

Question: What about the SUVmean [3] of the same molecule?
Answer: Its SUVmean is 5.23.

Question: What about the SUVmax [4] of the same molecule?
Answer: The SUVmax was 50.91.

Question: And the SUVmean [4]?
Answer: Its SUVmean is 29.82.

Question: And the SUVmax [5]?
Answer: The SUVmax was 5.94.

Question: And the SUVmean [5]?
Answer: The SUVmean was 3.66.
